According to ChEMBL document CHEMBL1143164, “Synthesis and structure-activity relationships of ring-opened 17-hydroxywortmannins: potent phosphoinositide 3-kinase inhibitors with improved properties and anticancer efficacy” (J Med Chem, 2008):

Legend:
[1] = biological target: Phosphatidylinositol 4,5-bisphosphate 3-kinase catalytic subunit alpha isoform (Homo sapiens, UniProt P42336); test: Inhibition of PI3K expressed in Escherichia coli by microtiter plate-based fluorescence polarization assay
How it was run: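 Fluorescence polarization assay of PI3K activity with PIP2 substrate. Reactions contained 20 mM Hepes pH 7.5, 2 mM MgCl2, 0.05% CHAPS, 0.01% βME, 20 µM PIP2 and 25 µM ATP, and ran 15–30 min at room temperature. They were stopped with buffer holding 10 nM TAMRA-labeled probe and 40 nM GST-GRP1 (E. coli-expressed detector), then incubated 1–2 h before FP readout.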

LNCaP = test: Growth inhibition of human LNCap cells; assay type: functional, cell-based
[2] = biological target: Serine/threonine-protein kinase mTOR (Homo sapiens, UniProt P42345); test: Inhibition of mTOR

Chain of Phosphatidylinositol 4,5-bisphosphate 3-kinase catalytic subunit alpha isoform (P42336 whole entry, canonical isoform): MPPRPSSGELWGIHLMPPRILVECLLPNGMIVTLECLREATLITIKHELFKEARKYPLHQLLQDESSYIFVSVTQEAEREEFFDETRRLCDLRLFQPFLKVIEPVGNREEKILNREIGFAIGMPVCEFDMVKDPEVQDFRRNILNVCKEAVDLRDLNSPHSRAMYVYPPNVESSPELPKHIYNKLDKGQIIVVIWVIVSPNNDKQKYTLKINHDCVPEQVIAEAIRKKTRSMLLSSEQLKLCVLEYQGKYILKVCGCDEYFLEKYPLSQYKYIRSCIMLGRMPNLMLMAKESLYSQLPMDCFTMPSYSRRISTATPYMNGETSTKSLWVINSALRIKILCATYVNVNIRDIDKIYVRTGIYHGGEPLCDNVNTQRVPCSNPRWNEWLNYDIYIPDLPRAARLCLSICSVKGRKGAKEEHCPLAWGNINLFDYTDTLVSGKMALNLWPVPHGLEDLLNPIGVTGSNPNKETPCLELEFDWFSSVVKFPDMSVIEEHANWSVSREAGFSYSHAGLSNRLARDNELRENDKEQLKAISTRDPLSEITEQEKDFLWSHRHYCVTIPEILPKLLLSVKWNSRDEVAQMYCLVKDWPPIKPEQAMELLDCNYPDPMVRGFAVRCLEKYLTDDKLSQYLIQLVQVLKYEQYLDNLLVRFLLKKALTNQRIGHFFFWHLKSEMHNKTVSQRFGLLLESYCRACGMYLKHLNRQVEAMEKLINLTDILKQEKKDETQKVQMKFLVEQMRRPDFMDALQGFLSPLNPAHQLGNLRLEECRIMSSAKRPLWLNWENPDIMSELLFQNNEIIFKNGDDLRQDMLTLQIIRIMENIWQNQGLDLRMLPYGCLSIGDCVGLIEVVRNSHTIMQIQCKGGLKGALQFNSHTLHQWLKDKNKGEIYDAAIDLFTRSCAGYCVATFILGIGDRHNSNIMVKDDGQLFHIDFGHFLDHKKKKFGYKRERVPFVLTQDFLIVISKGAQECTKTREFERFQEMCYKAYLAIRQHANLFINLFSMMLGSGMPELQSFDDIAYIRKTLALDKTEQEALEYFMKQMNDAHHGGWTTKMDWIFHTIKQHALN

Row | SMILES | IC50 [1] [nM] | IC50 (LNCaP) [nM] | IC50 [2] [nM]
1 | CCN(/C=C1/C(=O)O[C@H](COC)[C@@]2(C)C1=C(O)C(=O)C1=C2[C@H](OC(C)=O)C[C@]2(C)[C@@H](O)CC[C@@H]12)CCN(C)C | 5 | 1020 | 878
2 | COC[C@H]1OC(=O)/C(=C/N2CCC(C(=O)O)CC2)C2=C(O)C(=O)C3=C([C@H](OC(C)=O)C[C@]4(C)[C@@H](O)CC[C@@H]34)[C@]21C | 33 | 500 | 822
3 | COC[C@H]1OC(=O)/C(=C/N2CCN(CCCN3CCOCC3)CC2)C2=C(O)C(=O)C3=C([C@H](OC(C)=O)C[C@]4(C)[C@@H](O)CC[C@@H]34)[C@]21C | 45 | 637 | 1200
4 | COC[C@H]1OC(=O)/C(=C/N2CCOCC2)C2=C(O)C(=O)C3=C([C@H](OC(C)=O)C[C@]4(C)[C@@H](O)CC[C@@H]34)[C@]21C | 37 | 966 | 831
5 | CCN(/C=C1/C(=O)O[C@H](COC)[C@@]2(C)C1=C(O)C(=O)C1=C2[C@H](OC(C)=O)C[C@]2(C)[C@@H](O)CC[C@@H]12)CCCN(C)C | 12 | 535 | 3570
6 | COC[C@H]1OC(=O)/C(=C/N2CCC(C(=O)OC)CC2)C2=C(O)C(=O)C3=C([C@H](OC(C)=O)C[C@]4(C)[C@@H](O)CC[C@@H]34)[C@]21C | 31 | 506 | 1690
7 | COC[C@H]1OC(=O)/C(=C/N(CCC#N)Cc2ccccc2)C2=C(O)C(=O)C3=C([C@H](OC(C)=O)C[C@]4(C)[C@@H](O)CC[C@@H]34)[C@]21C | 444 | 144 | > 1690
8 | CCN(/C=C1/C(=O)O[C@H](COC)[C@@]2(C)C1=C(O)C(=O)C1=C2[C@H](O)C[C@]2(C)[C@@H](O)CC[C@@H]12)CC | 7850 | 710 | > 20000
9 | COC[C@H]1OC(=O)/C(=C/N2CCN(C)CC2)C2=C(O)C(=O)C3=C([C@H](OC(C)=O)C[C@]4(C)[C@@H](O)CC[C@@H]34)[C@]21C | 90 | 1090 | 829
10 | COC[C@H]1OC(=O)/C(=C/N2CCC(N3CCCCC3)CC2)C2=C(O)C(=O)C3=C([C@H](OC(C)=O)C[C@]4(C)[C@@H](O)CC[C@@H]34)[C@]21C | 63 | 1500 | 568
11 | COC[C@H]1OC(=O)/C(=C/N2CCC(c3ccccc3)CC2)C2=C(O)C(=O)C3=C([C@H](OC(C)=O)C[C@]4(C)[C@@H](O)CC[C@@H]34)[C@]21C | 172 | 1520 | 2450
12 | COC[C@H]1OC(=O)/C(=C/N2CCN(C3CCN(C)CC3)CC2)C2=C(O)C(=O)C3=C([C@H](OC(C)=O)C[C@]4(C)[C@@H](O)CC[C@@H]34)[C@]21C | 91 | 782 | 961
13 | CCCCN(C)/C=C1/C(=O)O[C@H](COC)[C@@]2(C)C1=C(O)C(=O)C1=C2[C@H](OC(C)=O)C[C@]2(C)[C@@H](O)CC[C@@H]12 | 635 | 203 | 8700
14 | COC[C@H]1OC(=O)/C(=C/N(C)CCCN2CCN(c3ccc(OC)cc3)CC2)C2=C(O)C(=O)C3=C([C@H](OC(C)=O)C[C@]4(C)[C@@H](O)CC[C@@H]34)[C@]21C | 15 | 620 | 1350
15 | COC[C@H]1OC(=O)/C(=C/N2CCC(=O)CC2)C2=C(O)C(=O)C3=C([C@H](OC(C)=O)C[C@]4(C)[C@@H](O)CC[C@@H]34)[C@]21C | 60 | 699 | 960

Other lines, results leading:

Row | IC50 [1] [nM] | IC50 (LNCaP) [nM] | IC50 [2] [nM] | SMILES
16 | 66 | 1430 | 5600 | COC[C@H]1OC(=O)/C(=C/N(CCN(C)C)Cc2ccccc2)C2=C(O)C(=O)C3=C([C@H](OC(C)=O)C[C@]4(C)[C@@H](O)CC[C@@H]34)[C@]21C
17 | > 10000 | 2020 | > 20000 | COC[C@H]1OC(=O)/C(=C/NCCCN(C)C)C2=C(O)C(=O)C3=C([C@H](OC(C)=O)C[C@]4(C)[C@@H](O)CC[C@@H]34)[C@]21C
18 | 10 | 465 | 2330 | COC[C@H]1OC(=O)/C(=C/N(C)CCCN2CCN(C)CC2)C2=C(O)C(=O)C3=C([C@H](OC(C)=O)C[C@]4(C)[C@@H](O)CC[C@@H]34)[C@]21C
19 | 50 | 2590 | 767 | CCN(CC)CCN(C)/C=C1/C(=O)O[C@H](COC)[C@@]2(C)C1=C(O)C(=O)C1=C2[C@H](OC(C)=O)C[C@]2(C)[C@@H](O)CC[C@@H]12
20 | 24 | 1310 | 1480 | CCN(/C=C1/C(=O)O[C@H](COC)[C@@]2(C)C1=C(O)C(=O)C1=C2[C@H](OC(C)=O)C[C@]2(C)[C@@H](O)CC[C@@H]12)CCN(CC)CC
21 | 440 | 189 | 6500 | COC[C@H]1OC(=O)/C(=C/N(C)C(C)(C)C)C2=C(O)C(=O)C3=C([C@H](OC(C)=O)C[C@]4(C)[C@@H](O)CC[C@@H]34)[C@]21C
22 | 918 | 131 | > 18700 | COC[C@H]1OC(=O)/C(=C/N(CCO)CCO)C2=C(O)C(=O)C3=C([C@H](OC(C)=O)C[C@]4(C)[C@@H](O)CC[C@@H]34)[C@]21C
23 | 1580 | 174 | 13900 | COC[C@H]1OC(=O)/C(=C/N(C)CC(=O)OC(C)(C)C)C2=C(O)C(=O)C3=C([C@H](OC(C)=O)C[C@]4(C)[C@@H](O)CC[C@@H]34)[C@]21C
24 | 638 | 2340 | > 20000 | COC[C@H]1OC(=O)/C(=C/N(C)CCCN(C)C)C2=C(O)C(=O)C3=C([C@H](O)C[C@]4(C)[C@@H](O)CC[C@@H]34)[C@]21C
25 | 38 | 831 | 249 | COC[C@H]1OC(=O)/C(=C/N2CCN(CCCN(C)C)CC2)C2=C(O)C(=O)C3=C([C@H](OC(C)=O)C[C@]4(C)[C@@H](O)CC[C@@H]34)[C@]21C
26 | 24 | 595 | 2290 | COC[C@H]1OC(=O)/C(=C/N(C)CCCN2CCOCC2)C2=C(O)C(=O)C3=C([C@H](OC(C)=O)C[C@]4(C)[C@@H](O)CC[C@@H]34)[C@]21C
27 | 22 | 259 | 3560 | COC[C@H]1OC(=O)/C(=C/N(CCCN(C)C)CCCN(C)C)C2=C(O)C(=O)C3=C([C@H](OC(C)=O)C[C@]4(C)[C@@H](O)CC[C@@H]34)[C@]21C
28 | 9.6 | 919 | 816 | COC[C@H]1OC(=O)/C(=C/N(CCCN(C)C)C(C)(C)C)C2=C(O)C(=O)C3=C([C@H](OC(C)=O)C[C@]4(C)[C@@H](O)CC[C@@H]34)[C@]21C
29 | 193 | 365 | 12600 | COC[C@H]1OC(=O)/C(=C/N(C)CCCC(=O)O)C2=C(O)C(=O)C3=C([C@H](OC(C)=O)C[C@]4(C)[C@@H](O)CC[C@@H]34)[C@]21C
30 | 199 | 168 | 1870 | COC[C@H]1OC(=O)/C(=C/N(C)CC(O)CO)C2=C(O)C(=O)C3=C([C@H](OC(C)=O)C[C@]4(C)[C@@H](O)CC[C@@H]34)[C@]21C (stereo partly drawn)
31 | 8.4 | 751 | 1470 | COC[C@H]1OC(=O)/C(=C/N(C)CCN(C)C)C2=C(O)C(=O)C3=C([C@H](OC(C)=O)C[C@]4(C)[C@@H](O)CC[C@@H]34)[C@]21C
